Data reported in PMC3590405 (European Journal of Nuclear Medicine and Molecular Imaging, 2013).
Blank lines part the entries; values can stand above or below the molecule they belong to.

Key:
[1] = cited from earlier work
[2] = system: amyloid-β plaques and neurofibrillary tangles; conditions: AD patients; cited from earlier work
[3] = system: amyloid-β plaques; test: In vitro autoradiography on human AD brain sections; format: binding; conditions: white matter
Procedure, shortened: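 Cryo-cut 10 μm post-mortem AD cortical sections preincubated in 50 mM Tris (pH 7.4) at room temperature, then 30 min with 3 nM [3H]ligand in Tris buffer. Optical densities (digital light units/mm²) read in grey and white matter ROIs. Subcortical white matter signal taken as nonspecific binding. Signal-to-noise = (grey − white)/white.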

[4] = target: Aβ(1-42) amyloid fibrils (Homo sapiens, UniProt P05067); test: Competition binding against [3H]PIB on Aβ; conditions: [3H]PIB 3 nM, Aβ(1-42) fibrils
[5] = target: synthetic Aβ(1-40) amyloid fibrils (Homo sapiens, UniProt P05067); test: Competition binding against [3H]PIB on Aβ; conditions: [3H]PIB 3 nM, Aβ(1-40) fibrils
[6] = Brain time-activity curves in human PET; format: in vivo; conditions: after intravenous injection
Procedure, shortened: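 [11C]radioligand in sterile disodium phosphate-buffered saline (pH 7.4), filtered, given as an IV bolus to control subjects and mild–moderate AD patients. Dose for the AZD2995 radioligand was 410 ± 18 MBq (620 ± 486 GBq/μmol). List-mode PET ran 93 min (38 frames), with PSF-modelled iterative reconstruction. Brain radioactivity was expressed as percent injected activity over time.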

[7] = target: amyloid-β (Homo sapiens, UniProt P05067); test: Human PET, DVR by reference Logan with cerebellum as reference; format: in vivo; conditions: for DVR (mean ± SD), anterior cingulate cortex / DVR (mean ± SD), grey matter / DVR (mean ± SD), hippocampus / DVR (mean ± SD), lateral temporal cortex / DVR (mean ± SD), parietal cortex / DVR (mean ± SD), posterior cingulate cortex / DVR (mean ± SD), prefrontal cortex / DVR (mean ± SD), white matter: refLogan
Procedure, shortened: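 IV bolus [11C]radioligands in controls and AD patients; ROIs manually drawn on 1.5-T T1 MRI, cortical ROIs restricted to segmented grey matter. Reference Logan used cerebellar cortex (white matter and vermis excluded) as reference. Six linear-phase frames: 13–45 min for AZD2995, 30–60 min for AZD2184. DVR = target/cerebellum V T. Groups compared by Mann–Whitney U (p < 0.05) and pooled-SD effect size.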

[8] = read-out: IC50, inhibition of [3H]PIB binding
[9] = AD patients vs control subjects, DVR

Chain of amyloid-β (P05067 672-711 limits assumed): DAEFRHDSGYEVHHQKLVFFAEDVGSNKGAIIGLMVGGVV
Chain of Aβ(1-42) amyloid fibrils (P05067 672-713): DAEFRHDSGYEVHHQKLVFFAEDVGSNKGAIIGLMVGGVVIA
Chain of synthetic Aβ(1-40) amyloid fibrils (P05067 672-711): as the sequence (P05067 672-711 limits assumed) above

SMILES: CNc1ccc(-c2nc3ccc(O)cc3s2)cn1 [AZD2184]
logD [1]: 1.8

SMILES: CC(=C(C#N)C#N)c1ccc2cc(N(C)CC[18F])ccc2c1 [[^18F]FDDNP]
specific binding signal compared to other amyloid radioligands [2]: ninefold lower

nonspecific binding and background, rank order [3]: highest
SMILES: [3H]C([3H])([3H])Nc1ccc(-c2nc3ccc(O)cc3s2)cc1 [[^3H]PIB]

pIC50, inhibition of [3H]PIB binding [4]: 6.69 ± 0.05 | IC50 [4, 8]: 204 nM | pIC50, inhibition of [3H]PIB binding [5]: 6.77 ± 0.02 | IC50 [5, 8]: 170 nM
SMILES: CNc1ccc(-c2nc3ccc(O)cc3o2)cn1 [AZD2995]
logD [1]: 1.3

time to peak of total radioactivity in brain [6]: at the same time | radioactivity in the brain at peak ([6]; % of injected radioactivity): 3.0–3.5% | Effect size, anterior cingulate cortex [7, 9]: 8.52 | Effect size, grey matter [7, 9]: 4.89 | Effect size, hippocampus [7, 9]: 1.73 | Effect size, lateral temporal cortex [7, 9]: 5.00 | Effect size, parietal cortex [7, 9]: 5.26 | Effect size, posterior cingulate cortex [7, 9]: 6.34 | Effect size, prefrontal cortex [7, 9]: 5.82 | Effect size, white matter [7, 9]: 2.67 | DVR (mean ± SD), anterior cingulate cortex ([7]; AD patients): 1.97 ± 0.15 | DVR (mean ± SD), grey matter ([7]; AD patients): 1.72 ± 0.17 | DVR (mean ± SD), hippocampus ([7]; AD patients): 1.11 ± 0.10 | DVR (mean ± SD), lateral temporal cortex ([7]; AD patients): 1.94 ± 0.22 | DVR (mean ± SD), parietal cortex ([7]; AD patients): 2.07 ± 0.25 | DVR (mean ± SD), posterior cingulate cortex ([7]; AD patients): 2.10 ± 0.18 | DVR (mean ± SD), prefrontal cortex ([7]; AD patients): 2.13 ± 0.23 | DVR (mean ± SD), white matter ([7]; AD patients): 1.25 ± 0.05 | DVR (mean ± SD), anterior cingulate cortex ([7]; control subjects): 0.92 ± 0.02 | DVR (mean ± SD), grey matter ([7]; control subjects): 1.05 ± 0.05 | DVR (mean ± SD), hippocampus ([7]; control subjects): 0.95 ± 0.08 | DVR (mean ± SD), lateral temporal cortex ([7]; control subjects): 1.03 ± 0.05 | DVR (mean ± SD), parietal cortex ([7]; control subjects): 1.04 ± 0.04 | DVR (mean ± SD), posterior cingulate cortex ([7]; control subjects): 1.17 ± 0.02 | DVR (mean ± SD), prefrontal cortex ([7]; control subjects): 1.04 ± 0.04 | DVR (mean ± SD), white matter ([7]; control subjects): 1.08 ± 0.13
SMILES: [11CH3]Nc1ccc(-c2nc3ccc(O)cc3s2)cn1 [[^11C]AZD2184]
